Laboratory results taken from ChEMBL document CHEMBL1151891, “Synthesis and anticancer activities of novel 3,5-disubstituted-1,2,4-oxadiazoles” (Bioorg Med Chem Lett, 2009).

Experiments:
Type in all cases: functional, cell-based
LNCaP = assay: Anticancer activity against human LNCAP cells after 24 hrs by MTT assay
In short: (§1)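 Cells maintained in RPMI-1640 with 10% heat-inactivated FBS and 1% penicillin/streptomycin. Seeded at 4.0 × 10³ cells/well for 12 h, then exposed to compounds over a 10 nM–1 mM range for 24 h. MTT added to 0.5 mg/ml final for 30 min. Cells washed twice in PBS and lysed in DMSO. Absorbance read at 570 nm; IC50 reported.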

MIA PaCa-2 = assay: Anticancer activity against human MIAPaCa2 cells after 24 hrs by MTT assay; conditions: MIA PaCa-2, 24 h; in short: as §1
PC-3 = assay: Anticancer activity against human PC3 cells after 24 hrs by MTT assay; conditions: PC-3, 24 h; in short: as §1
HCT-116 = assay: Anticancer activity against human HCT116 cells after 24 hrs by MTT assay; conditions: HCT-116, 24 h; in short: as §1
DU-145 = assay: Anticancer activity against human DU145 cells after 24 hrs by MTT assay; conditions: DU-145, 24 h; in short: as §1
MCF7 = assay: Anticancer activity against human MCF7 cells after 24 hrs by MTT assay; conditions: MCF7, 24 h; in short: as §1
[1] = Anticancer activity against human MDA231 cells after 24 hrs by MTT assay; conditions: MDA-MB-231, 24 h; in short: as §1

Question: Which IC50 (LNCaP) does the source give for COc1ccc(-c2noc(C3CCNCC3)n2)cc1OC1CCCC1 here?
Answer: 0.01 µM

Question: And the IC50 (MIA PaCa-2)?
Answer: 0.54 µM

Question: What about the IC50 (PC-3) of the same molecule?
Answer: > 1000 µM

Question: And the IC50 (HCT-116)?
Answer: 1.54 µM

Question: What about the IC50 (DU-145) of the same molecule?
Answer: 0.057 µM

Question: What about the IC50 (MCF7) of the same molecule?
Answer: 3.88 µM

Question: And the IC50 [1]?
Answer: 0.37 µM

Question: What does the source list for COc1ccc(-c2noc(Cc3c[nH]c4ccccc34)n2)cc1OC1CCCC1?
Answer: IC50 (LNCaP): > 1000 µM; IC50 (MIA PaCa-2): 9.56 µM; IC50 (PC-3): > 1000 µM; IC50 (HCT-116): > 1000 µM; IC50 (DU-145): > 1000 µM; IC50 (MCF7): > 1000 µM; IC50 [1]: > 1000 µM

Question: For COc1cc(-c2noc(-c3ccncc3)n2)ccc1OCc1ccccc1, which IC50 (LNCaP) is on record?
Answer: > 1000 µM

Question: What about the IC50 (MIA PaCa-2) of the same molecule?
Answer: > 1000 µM

Question: What about the IC50 (PC-3) of the same molecule?
Answer: > 1000 µM

Question: What about the IC50 (HCT-116) of the same molecule?
Answer: > 1000 µM

Question: What about the IC50 (DU-145) of the same molecule?
Answer: > 1000 µM

Question: And the IC50 (MCF7)?
Answer: > 1000 µM

Question: What about the IC50 [1] of the same molecule?
Answer: > 1000 µM

Question: Which IC50 (LNCaP) does the source give for COc1ccc(-c2noc(-c3ccc(F)cc3)n2)cc1OC1CCCC1 here?
Answer: 87.9 µM

Question: What about the IC50 (MIA PaCa-2) of the same molecule?
Answer: 6.09 µM

Question: What about the IC50 (PC-3) of the same molecule?
Answer: > 1000 µM

Question: And the IC50 (HCT-116)?
Answer: 210 µM

Question: And the IC50 (DU-145)?
Answer: 20.7 µM

Question: What about the IC50 (MCF7) of the same molecule?
Answer: 3.88 µM

Question: And the IC50 [1]?
Answer: 55.5 µM

Question: Which IC50 (LNCaP) does the source give for COc1ccc(-c2noc(-c3ccncc3)n2)cc1OC1CCCC1 here?
Answer: > 1000 µM

Question: What about the IC50 (MIA PaCa-2) of the same molecule?
Answer: 9.33 µM

Question: What about the IC50 (PC-3) of the same molecule?
Answer: > 1000 µM

Question: And the IC50 (HCT-116)?
Answer: > 1000 µM

Question: And the IC50 (DU-145)?
Answer: > 1000 µM

Question: What about the IC50 (MCF7) of the same molecule?
Answer: > 1000 µM

Question: And the IC50 [1]?
Answer: 240 µM

Question: Which IC50 (LNCaP) does the source give for c1ccc(-c2noc(-c3ccncc3)n2)cc1 here?
Answer: 710 µM

Question: What about the IC50 (MIA PaCa-2) of the same molecule?
Answer: 497 µM

Question: What about the IC50 (PC-3) of the same molecule?
Answer: > 1000 µM

Question: And the IC50 (HCT-116)?
Answer: > 1000 µM

Question: What about the IC50 (DU-145) of the same molecule?
Answer: 657 µM

Question: And the IC50 (MCF7)?
Answer: > 1000 µM

Question: What about the IC50 [1] of the same molecule?
Answer: > 1000 µM

Question: With COc1ccc(-c2noc(-c3ccc(O)cc3)n2)cc1OC1CCCC1 as the molecule, how does the IC50 (LNCaP) read?
Answer: 0.86 µM

Question: And the IC50 (MIA PaCa-2)?
Answer: 0.48 µM

Question: And the IC50 (PC-3)?
Answer: 162 µM

Question: What about the IC50 (HCT-116) of the same molecule?
Answer: 0.27 µM

Question: What about the IC50 (DU-145) of the same molecule?
Answer: 0.78 µM

Question: What about the IC50 (MCF7) of the same molecule?
Answer: 0.39 µM

Question: And the IC50 [1]?
Answer: 0.31 µM

Question: What does the source list for COc1ccc(-c2noc(-c3ccc(Cl)cc3)n2)cc1OC1CCCC1?
Answer: IC50 (LNCaP): 20.8 µM; IC50 (MIA PaCa-2): 0.74 µM; IC50 (PC-3): > 1000 µM; IC50 (HCT-116): > 1000 µM; IC50 (DU-145): 122 µM; IC50 (MCF7): 174 µM; IC50 [1]: 396 µM

Question: With COc1ccc(-c2noc(-c3ccccc3)n2)cc1OC1CCCC1 as the molecule, how does the IC50 (LNCaP) read?
Answer: > 1000 µM

Question: And the IC50 (MIA PaCa-2)?
Answer: > 1000 µM

Question: What about the IC50 (PC-3) of the same molecule?
Answer: > 1000 µM

Question: What about the IC50 (HCT-116) of the same molecule?
Answer: > 1000 µM

Question: And the IC50 (DU-145)?
Answer: > 1000 µM

Question: What about the IC50 (MCF7) of the same molecule?
Answer: > 1000 µM

Question: And the IC50 [1]?
Answer: > 1000 µM

Question: With COc1ccc(-c2noc(C3CCCN3)n2)cc1OC1CCCC1 (stereo not drawn) as the molecule, how does the IC50 (LNCaP) read?
Answer: 0.043 µM

Question: What about the IC50 (MIA PaCa-2) of the same molecule?
Answer: 19.5 µM

Question: What about the IC50 (PC-3) of the same molecule?
Answer: > 1000 µM

Question: And the IC50 (HCT-116)?
Answer: 185 µM

Question: And the IC50 (DU-145)?
Answer: 242 µM

Question: And the IC50 (MCF7)?
Answer: > 1000 µM

Question: What about the IC50 [1] of the same molecule?
Answer: 212 µM

Question: Which results are given for COc1ccc(-c2noc(CC(C)=O)n2)cc1OC1CCCC1?
Answer: IC50 (LNCaP): 28.3 µM; IC50 (MIA PaCa-2): 3.01 µM; IC50 (PC-3): > 1000 µM; IC50 (HCT-116): 185 µM; IC50 (DU-145): 302 µM; IC50 (MCF7): 174 µM; IC50 [1]: 53.3 µM

Question: With COc1ccc(-c2noc(-c3cccnc3)n2)cc1OC1CCCC1 as the molecule, how does the IC50 (LNCaP) read?
Answer: > 1000 µM

Question: What about the IC50 (MIA PaCa-2) of the same molecule?
Answer: > 1000 µM

Question: And the IC50 (PC-3)?
Answer: > 1000 µM

Question: And the IC50 (HCT-116)?
Answer: > 1000 µM

Question: And the IC50 (DU-145)?
Answer: > 1000 µM

Question: What about the IC50 (MCF7) of the same molecule?
Answer: > 1000 µM

Question: What about the IC50 [1] of the same molecule?
Answer: > 1000 µM

Question: For Fc1ccc(-c2nc(-c3ccccc3)no2)cc1, which IC50 (LNCaP) is on record?
Answer: 23.7 µM

Question: And the IC50 (MIA PaCa-2)?
Answer: > 1000 µM

Question: And the IC50 (PC-3)?
Answer: > 1000 µM

Question: And the IC50 (HCT-116)?
Answer: > 1000 µM

Question: And the IC50 (DU-145)?
Answer: > 1000 µM

Question: And the IC50 (MCF7)?
Answer: > 1000 µM

Question: And the IC50 [1]?
Answer: > 1000 µM

Question: For COc1ccc(-c2noc(-c3ccc(F)cc3)n2)cc1O, which IC50 (LNCaP) is on record?
Answer: > 1000 µM

Question: What about the IC50 (MIA PaCa-2) of the same molecule?
Answer: 351 µM

Question: And the IC50 (PC-3)?
Answer: > 1000 µM

Question: And the IC50 (HCT-116)?
Answer: > 1000 µM

Question: And the IC50 (DU-145)?
Answer: > 1000 µM

Question: What about the IC50 (MCF7) of the same molecule?
Answer: > 1000 µM

Question: And the IC50 [1]?
Answer: > 1000 µM
